The results in this text go back to ChEMBL document CHEMBL4257580, “Tanshinone-IIA-Based Analogues of Imidazole Alkaloid Act as Potent Inhibitors To Block Breast Cancer Invasion and Metastasis in Vivo” (J Med Chem, 2018).

In general, IC50 refers to the concentration needed to halve the response being measured. Low values mean greater potency, high ones weaker potency.

Assay [1] concerns MDA-MB-231. The assay is described as follows: Antiangiogenesis activity in human MDA-MB-231 cells xenografted in fil1:EGFP transgenic zebrafish sub-intestinal vessels assessed as slowing of the sprout of angiogenesis at 5 uM measured every 24 hrs by fluorescence microscopy. Type of assay: functional, cell-based. Put shortly:
(§1)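 Tg(fli1:EGFP) embryos at 48 hpf injected with 10–50 nL of DiI-labelled cells (~10^7 cells/mL in serum-free DMEM) into the perivitelline space near the subintestinal vessels. Ten embryos per well kept in 2 mL aquaculture water with 0 or 5 μM for 96 h. Imaged every 24 h by fluorescence microscopy; tumour area and trunk/tail fluorescence quantified, n=10/group, three experiments.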
Background: Xenograft models place foreign cells or tissue in a host animal.

Assay [2] deals with MDA-MB-231. The assay can be described thus: Cell cycle arrest in human MDA-MB-231 cells assessed as accumulation at G2 phase at 15 uM after 72 hrs by propidium iodide staining based flow cytometry (reference value: 8%). The class given is functional. (Flow cytometry measures light scatter and fluorescence of single cells or particles in a stream.)
Assay [3] has as its system MDA-MB-231. The assay can be described thus: Antimetastasis activity in human MDA-MB-231 cells assessed reduction in stress fibers by measuring F-actin protein expression at 5 to 10 uM after 24 hrs by immunofluorescence based assay.
For assay [4], the system named is MDA-MB-231. The assay can be described thus: Cell cycle arrest in human MDA-MB-231 cells assessed as downregulation of cyclin A expression at 5 to 15 uM after 72 hrs by Western blot analysis. The class given is functional, cell-based. The gist of the method:
(§2)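 Cells treated with 0, 5, 10 or 15 μM for 72 h. Lysates quantified by BCA, equal protein resolved on 10% tricine SDS-PAGE and transferred to nitrocellulose. Membranes blocked in 5% milk/TBST, then primary antibodies 1:1000 overnight at 4 °C and HRP secondary 1:2000 for 1 h at room temperature. Three independent experiments.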
A general note: In western blotting, separated proteins are transferred to a membrane and probed.

Assay [5] deals with MDA-MB-231. The assay can be described thus: Antiinvasive activity against human MDA-MB-231 cells assessed as reduction in number of black holes at 3 uM after 24 hrs by FITC-gelatin based confocal microscopy. Type of assay: functional, cell-based. Put shortly:
(§3)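 Coverslips coated with poly-L-lysine, fixed with glutaraldehyde, overlaid with 0.2% FITC-gelatin in PBS/2% sucrose and quenched with sodium borohydride. Cells (2×10^5/well) plated with 0, 3 or 6 μM at 37 °C for 24 h. Gelatin degradation, seen as nonfluorescent dark holes, imaged by laser confocal microscopy; F-actin counterstained with rhodamine-phalloidin.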

The next assay deals with A549. The assay is described as follows: Antiproliferative activity against human A549 cells after 72 hrs by MTT assay. Type of assay: functional, cell-based. To be noted: A549, 72 h. Put shortly: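 A549, HeLa, HepG2 and normal liver L02 cells kept in DMEM with 10% FBS at 37 °C under 5% CO2. Plated at 5×10^3 cells/well for 24 h, then treated with graded concentrations for 72 h. Viability measured by MTT reduction (5 h), formazan dissolved in DMSO and read at 570 nm. Three repeats.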

The test system of assay [6] is MDA-MB-231. The assay can be described thus: Induction of apoptosis in human MDA-MB-231 cells assessed as early apoptotic cells at 10 uM after 72 hrs by annexin-V/propidium iodide double staining based flow cytometry (reference value: 0.02%). Type of assay: functional.
Assay [7] concerns MDA-MB-231. The assay can be described thus: Antiangiogenesis activity in human MDA-MB-231 cells xenografted in fil1:EGFP transgenic zebrafish sub-intestinal vessels assessed as inhibition of cell invasion at 5 uM measured every 24 hrs for 96 hrs by fluorescence microscopy. The class given is functional, cell-based. Put shortly: as §1
For assay [8], the system named is MDA-MB-231. The assay can be described thus: Antiinvasive activity against human MDA-MB-231 cells assessed as reduction in number of black holes at 6 uM after 24 hrs by FITC-gelatin based confocal microscopy. Type of assay: functional, cell-based. The gist of the method: as §3
The test system of assay [9] is MDA-MB-231. The assay can be described thus: Antimetastasis activity in human MDA-MB-231 cells assessed upregulation of GSKbeta protein expression at 5 to 15 uM after 72 hrs by Western blot analysis. Type of assay: functional, cell-based. Put shortly:
as §2

Assay [10] has as its system MDA-MB-231. The assay can be described thus: Induction of DNA damage in human MDA-MB-231 cells assessed as increase in olive tail moment at 10 to 20 uM by comet assay. The class given is functional, cell-based. The gist of the method: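 Neutral comet assay on cells treated with 0, 10 or 20 μM for 24 h. DNA stained with SYBR Green I and imaged by fluorescence microscopy. Olive tail moment measured on 50 randomly selected cells per slide.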

Assay [11] has as its system MDA-MB-231. The assay can be described thus: Induction of DNA damage in human MDA-MB-231 cells assessed as up-regulation of p53 expression at 2 to 15 uM by Western blot analysis. The class given is functional, cell-based.
Assay [12] concerns MDA-MB-231. The assay is described as follows: Cell cycle arrest in human MDA-MB-231 cells assessed as accumulation at S phase at 15 uM after 72 hrs by propidium iodide staining based flow cytometry (reference value: 42.60%). Type of assay: functional.
Assay [13] relates to MDA-MB-231. The assay can be described thus: Induction of apoptosis in human MDA-MB-231 cells assessed as late apoptotic cells at 15 uM after 72 hrs by annexin-V/propidium iodide double staining based flow cytometry (reference value: 0.12%). Type of assay: functional.
Assay [14] concerns MDA-MB-231. The assay is described as follows: Induction of apoptosis in human MDA-MB-231 cells assessed as up-regulation cleaved caspase3 expression at 5 to 15 uM after 72 hrs by Western blot analysis. Type of assay: functional, cell-based. Put shortly:
as §2

For assay [15], the system named is MDA-MB-231. The assay can be described thus: Induction of apoptosis in human MDA-MB-231 cells assessed as late apoptotic cells at 5 uM after 72 hrs by annexin-V/propidium iodide double staining based flow cytometry (reference value: 0.12%). Type of assay: functional.
For assay [16], the system named is MDA-MB-231. The assay is described as follows: Induction of morphological changes in human MDA-MB-231 cells assessed as unevening of cell membrane surface with large and numerous particles at 5 to 20 uM after 72 hrs. The class given is functional, cell-based.
For assay [17], the system named is MDA-MB-231. The assay is described as follows: Cell cycle arrest in human MDA-MB-231 cells assessed as accumulation at G1 phase at 10 uM after 72 hrs by propidium iodide staining based flow cytometry (reference value: 49.40%). Type of assay: functional.
For assay [18], the system named is MDA-MB-231. The assay can be described thus: Antitumor activity in human MDA-MB-231 cells xenografted in fil1:EGFP transgenic zebrafish sub-intestinal vessels assessed as reduction in tumor area at 5 uM measured every 24 hrs for 96 hrs by fluorescence microscopy. The class given is functional, cell-based. Put shortly:
as §1

The structures appear in SMILES notation. The source made the active and inactive calls. No cut-off for these calls is given here.

Take `Cc1coc2c3ccc4c(c3c3[nH]c(-c5ccc(O)cc5)nc3c12)CCCC4(C)C`: the outcome with MDA-MB-231 [1], in the assay with MDA-MB-231 [3], in the assay with MDA-MB-231 [4], with MDA-MB-231 [5], with MDA-MB-231 [7] and in the assay on MDA-MB-231 [8] was Active. Moreover, the outcome in the assay with MDA-MB-231 [9], in the assay on MDA-MB-231 [10], in the assay on MDA-MB-231 [11], in the assay with MDA-MB-231 [14], in the assay on MDA-MB-231 [16] and in the assay on MDA-MB-231 [18] was Active. Besides, the Activity in the assay with MDA-MB-231 [2] is given as 10.12%; in the assay on MDA-MB-231 [6], 3.87%; with MDA-MB-231 [12] it was 54.51%; with MDA-MB-231 [13] it was 2.73%; in the assay with MDA-MB-231 [15], 0.43%; in the assay with MDA-MB-231 [17] it was 35.49%. This compound also registered an IC50 with A549 of 6.9 µM.
